Data published in ChEMBL document CHEMBL3872222, “Synthesis of novel curcuminoids accommodating a central β-enaminone motif and their impact on cell growth and oxidative stress” (Eur J Med Chem, 2016).
In brackets after ≈: the same amount, converted by molar mass.

Assays:
[1] = Growth inhibition of human EAhy926 cells measured after 72 hrs by SRB assay; assay type: cell-based; conditions: EA.hy 926, 72 h
How it was run: (§1)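 20000 cells/well treated after 1 day at 1, 5, 10, 25 μM, serum-free, for 3 days. Fixed with 50% TCA 1 h at 4 °C, stained 30 min with 0.4% sulforhodamine B in 1% acetic acid, rinsed with 1% acetic acid, dye dissolved in 10 mM Tris, absorbance 490 nm; triplicate; IC50 derived.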

[2] = Growth inhibition of differentiated human Caco2 cells measured after 72 hrs by SRB assay; assay type: cell-based; conditions: Caco-2, 72 h; how it was run: as §1
EA.hy 926 [3] = assay: Effect on oxidative stress in human EAhy926 cells assessed as intracellular ROS level at 10 uM after overnight incubation by DCFH-DA staining based fluorescence assay relative to control; assay type: functional
How it was run: (§2)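 Cells grown in DMEM+glutamax, 1% NEAA, 1% P/S, 10% FBS; seeded 20000/well, treated at confluency overnight in serum-free medium, DMSO under 0.1% final. Loaded with 20 μM DCFH-DA 30 min at 37 °C, 10% CO2; washed, phenol red-free medium 1 h, then serum-free medium; fluorescence ex 485/em 535 nm. Percent of untreated; two-tailed unequal-variance t-test, n≥6.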

[4] = Growth inhibition of human HT-29 cells measured after 72 hrs by SRB assay; assay type: functional, cell-based; conditions: HT-29, 72 h; how it was run: as §1
EA.hy 926 [5] = assay: Effect on oxidative stress in human EAhy926 cells assessed as intracellular ROS level at 1 uM after overnight incubation by DCFH-DA staining based fluorescence assay relative to control; assay type: functional; how it was run: as §2
[6] = Growth inhibition of undifferentiated human Caco2 cells assessed as mitochondrial activity measured after 72 hrs by MTT assay; assay type: functional, cell-based; conditions: Caco-2, 72 h
How it was run: (§3)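 Seeded 20000 cells/well in DMEM+glutamax, NEAA, P/S, FBS; after 1 day treated 1, 5, 10, 25 μM in serum-free medium (DMSO under 0.1%) for 3 days. MTT (5 mg/ml in PBS) 2 h at 37 °C, 10% CO2 in dark; formazan dissolved in DMSO, absorbance 570 nm; triplicate; IC50 derived.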

[7] = Growth inhibition of CHOK1 cells measured after 72 hrs by SRB assay; assay type: functional, cell-based; conditions: Cricetulus griseus, CHO-K1, 72 h; how it was run: as §1
CHO [8] = assay: Effect on oxidative stress in CHO cells assessed as intracellular ROS level at 10 uM after overnight incubation by DCFH-DA staining based fluorescence assay relative to control; assay type: functional, Cricetulus griseus; how it was run: as §2
Caco-2 [9] = assay: Effect on oxidative stress in undifferentiated human Caco2 cells assessed as intracellular ROS level at 10 uM after overnight incubation by DCFH-DA staining based fluorescence assay relative to control; assay type: functional; how it was run: as §2
[10] = Solubility of the compound in serum-free DMEM assessed as compound concentration required for crystal formation measured after 1 day by microscopic analysis; assay type: physicochemical; conditions: 24 h
How it was run: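 Compound at 0, 0.5, 1, 5, 10, 25 and 50 μM in serum-free DMEM incubated 1 day at 37 °C, 10% CO2, then examined for crystal formation.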

[11] = Growth inhibition of CHOK1 cells assessed as mitochondrial activity measured after 72 hrs by MTT assay; assay type: functional, cell-based; conditions: Cricetulus griseus, CHO-K1, 72 h; how it was run: as §3
[12] = Growth inhibition of human HT-29 cells assessed as mitochondrial activity measured after 72 hrs by MTT assay; assay type: functional, cell-based; conditions: HT-29, 72 h; how it was run: as §3
[13] = Growth inhibition of human EAhy926 cells assessed as mitochondrial activity measured after 72 hrs by MTT assay; assay type: cell-based; conditions: EA.hy 926, 72 h; how it was run: as §3
[14] = Growth inhibition of undifferentiated human Caco2 cells measured after 72 hrs by SRB assay; assay type: functional, cell-based; conditions: Caco-2, 72 h; how it was run: as §1
[15] = Antioxidant activity assessed as inhibition of DPPH radical activity at 1 uM measured after 30 mins under dark conditions by spectrophotometric analysis relative to control; assay type: functional
Caco-2 [16] = assay: Effect on oxidative stress in undifferentiated human Caco2 cells assessed as intracellular ROS level at 1 uM after overnight incubation by DCFH-DA staining based fluorescence assay relative to control; assay type: functional; how it was run: as §2
HT-29 [17] = assay: Effect on oxidative stress in human HT-29 cells assessed as intracellular ROS level at 10 uM after overnight incubation by DCFH-DA staining based fluorescence assay relative to control; assay type: functional; how it was run: as §2
[18] = Growth inhibition of differentiated human Caco2 cells assessed as mitochondrial activity measured after 72 hrs by MTT assay; assay type: cell-based; conditions: Caco-2, 72 h; how it was run: as §3
CHO [19] = assay: Effect on oxidative stress in CHO cells assessed as intracellular ROS level at 1 uM after overnight incubation by DCFH-DA staining based fluorescence assay relative to control; assay type: functional, Cricetulus griseus; how it was run: as §2
HT-29 [20] = assay: Effect on oxidative stress in human HT-29 cells assessed as intracellular ROS level at 1 uM after overnight incubation by DCFH-DA staining based fluorescence assay relative to control; assay type: functional; how it was run: as §2
[21] = Antioxidant activity assessed as trolox equivalent of ferric ion reducing activity using Fe3+-TPTZ by measuring Fe2+-TPTZ formation after 4 mins by UV-vis spectrophotometry based FRAP assay; assay type: functional
How it was run: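 FRAP reagent: 300 mM acetate buffer, 10 mM TPTZ in ethanol and 20 mM FeCl3 (in dilute HCl) combined 10:1:1, TPTZ and iron freshly made. Sample mixed 1:9 with reagent; absorbance 593 nm after 4 min. Expressed as trolox equivalents per μM from slope of linear plot versus analog concentration.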

Structure (SMILES) | IC50 [1] [µM] | IC50 [2] [µM] | Activity (EA.hy 926 [3]) [%] | IC50 [4] [µM] | Activity (EA.hy 926 [5]) [%] | IC50 [6] [µM] | IC50 [7] [µM] | Activity (CHO [8]) [%] | Activity (Caco-2 [9]) [%] | solubility [10] [µM] | IC50 [11] [µM] | IC50 [12] [µM] | IC50 [13] [µM] | IC50 [14] [µM] | inhibition [15] [%] | Activity (Caco-2 [16]) [%] | Activity (HT-29 [17]) [%] | IC50 [18] [µM] | Activity (CHO [19]) [%] | Activity (HT-29 [20]) [%] | also measured
CCC(C)NC(=C\C(=O)/C=C/c1ccc(O)cc1)/C=C/c1ccc(O)cc1 (configuration not stated) | > 25 | > 25 | 414 | 15.6 | 99 | 9.4 | 15.1 | 111 | 102 | 25 (≈ 9.09 µg/mL) | 13.1 | 13 | 22 | 5.8 | 0.03 | 102 | 76 | > 25 | 104 | 76 | Activity [21]: 0.18 µMequiv/µM
C=CCNC(=C\C(=O)/C=C/c1ccc(O)c(OC)c1)/C=C/c1ccc(O)c(OC)c1 | > 25 | > 25 | 267 | 24.6 | 124 | > 25 | > 25 | 104 | 76 | 25 (≈ 10.2 µg/mL) | 7.4 | > 25 | > 25 | > 25 | 0.1 | 89 | 84 | > 25 | 115 | 99 | Activity [21]: 1.14 µMequiv/µM
CCC(C)NC(=C\C(=O)/C=C/c1ccc(O)c(OC)c1)/C=C/c1ccc(O)c(OC)c1 (configuration not stated) | > 25 | > 25 | 184 | 22.3 | 85 | > 25 | > 25 | 112 | 66 | 50 (≈ 21.2 µg/mL) | > 25 | > 25 | > 25 | > 25 | 0.13 | 91 | 90 | > 25 | 107 | 99 | Activity [21]: 1.08 µMequiv/µM
CCCCNC(=C\C(=O)/C=C/c1ccc(O)c(OC)c1)/C=C/c1ccc(O)c(OC)c1 | > 25 | > 25 | 439 | 21.2 | 110 | > 25 | 20.4 | 110 | 83 | 5 (≈ 2.12 µg/mL) | 7 | 19.7 | > 25 | 23.8 | 0.08 | 91 | 98 | > 25 | 129 | 99 | Activity [21]: 1.29 µMequiv/µM
COc1cc(/C=C/C(=O)/C=C(/C=C/c2ccc(OC(C)=O)c(OC)c2)NC2CCCCC2)ccc1OC(C)=O | > 25 | > 25 | 113 | > 25 | 101 | 9.7 | > 25 | 122 | 62 | 5 (≈ 2.67 µg/mL) | 10.1 | > 25 | > 25 | 4.4 | 0.01 | 89 | 94 | > 25 | 89 | 96 | Activity [21]: 0.04 µMequiv/µM
COc1cc(/C=C/C(=O)CC(=O)/C=C/c2ccc(OC(C)=O)c(OC)c2)ccc1OC(C)=O | > 25 | > 25 | 189 | > 25 | 114 | > 25 | > 25 | 112 | 90 | 0.5 (≈ 0.226 µg/mL) | > 25 | > 25 | > 25 | > 25 | 0 | 93 | 76 | > 25 | 128 | 79 | Activity [21]: 0.03 µMequiv/µM
CCCNC(=C\C(=O)/C=C/c1ccc(O)c(OC)c1)/C=C/c1ccc(O)c(OC)c1 | > 25 | > 25 | 141 | > 25 | 78 | > 25 | > 25 | 118 | 88 | 50 (≈ 20.5 µg/mL) | > 25 | 22.7 | > 25 | 22 | 0.1 | 97 | 92 | > 25 | 116 | 88 | Activity [21]: 0.87 µMequiv/µM
